Reference: ChEMBL document CHEMBL4402612, “Heterodimeric Analogues of the Potent Y1R Antagonist 1229U91, Lacking One of the Pharmacophoric C-Terminal Structures, Retain Potent Y1R Affinity and Show Improved Selectivity over Y4R” (J Med Chem, 2020)
Positions of bridges follow the written chain, without caps; N, C: chain ends. Non-standard residues stand in square brackets, D forms with d. Residues, ends and D or L forms follow the SMILES beside them. Chains are numbered I, II in the order given. Orn = NCCC[C@H](N)C(=O)O; Dab = NCC[C@H](N)C(=O)O; Dap = NC[C@H](N)C(=O)O

Key:
[1] = target: T1, Neuropeptide Y receptor type 4 (Homo sapiens, UniProt P50391); assay: Displacement of (sCy5)-[Lys2 Arg4]-BVD15 from GFP-tagged Y4R in human HEK293T cells assessed as inhibitory constant incubated for 5 mins followed by (sCy5)-[Lys2 Arg4]-BVD15 addition and measured after 30 mins by fluorescence based assay; assay type: cell-based
Outline: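 Competitors (10^-10–10^-6 M) added in HBSS/0.1% BSA with H33342 for 5 min, then 100 nM final (sCy5)-[Lys²Arg⁴]-BVD15 for 30 min at 37 °C. Washed and imaged confocally; granule counts per cell. Non-specific binding with 100 nM PP.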

[2] = target: T1, Neuropeptide Y receptor type 4; assay: Agonist activity at Y4R in human HEK293T cells assessed as increase in beta-arrestin recruitment incubated for 60 mins by Hoechst 33342 dye based fluorescence analysis
Homo sapiens = species: Homo sapiens; assay: Selectivity index, ratio of Ki of GFP-tagged Y4R in human HEK293T cells to Ki GFP-tagged Y1R in human HEK293T cells; assay type: cell-based
Outline: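 Ratio of mean Ki values, Y4/Y1, from whole-cell competition binding in tetracycline-induced 293TR Y1-GFP or Y4-GFP cells. Tracer was 100 nM (sCy5)-[Lys²Arg⁴]-BVD15, added after 5 min competitor preincubation, then 30 min at 37 °C, with imaging read-out.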

[3] = target: T1, Neuropeptide Y receptor type 4; assay: Agonist activity at Y4R in human HEK293T cells assessed as increase in beta-arrestin recruitment incubated for 60 mins by Hoechst 33342 dye based fluorescence analysis relative to pancreatic polypeptide
[4] = target: T2, Neuropeptide Y receptor type 1 (Homo sapiens, UniProt P25929); assay: Displacement of (sCy5)-[Lys2 Arg4]-BVD15 from GFP-tagged Y1R in human HEK293T cells assessed as inhibitory constant incubated for 5 mins followed by (sCy5)-[Lys2 Arg4]-BVD15 addition and measured after 30 mins by fluorescence based assay; assay type: cell-based
T2 sequence (P25929 whole entry): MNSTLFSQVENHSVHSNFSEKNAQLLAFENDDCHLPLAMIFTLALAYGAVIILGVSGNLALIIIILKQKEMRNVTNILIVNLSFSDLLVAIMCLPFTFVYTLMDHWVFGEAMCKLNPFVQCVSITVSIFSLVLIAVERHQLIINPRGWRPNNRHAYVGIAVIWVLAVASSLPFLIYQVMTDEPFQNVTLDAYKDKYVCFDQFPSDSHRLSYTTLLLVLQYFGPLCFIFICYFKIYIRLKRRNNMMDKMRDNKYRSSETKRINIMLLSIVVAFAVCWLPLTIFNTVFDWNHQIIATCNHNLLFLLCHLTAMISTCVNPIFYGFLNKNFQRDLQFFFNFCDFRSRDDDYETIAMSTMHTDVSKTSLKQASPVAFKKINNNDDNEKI

T1 sequence (P50391 whole entry): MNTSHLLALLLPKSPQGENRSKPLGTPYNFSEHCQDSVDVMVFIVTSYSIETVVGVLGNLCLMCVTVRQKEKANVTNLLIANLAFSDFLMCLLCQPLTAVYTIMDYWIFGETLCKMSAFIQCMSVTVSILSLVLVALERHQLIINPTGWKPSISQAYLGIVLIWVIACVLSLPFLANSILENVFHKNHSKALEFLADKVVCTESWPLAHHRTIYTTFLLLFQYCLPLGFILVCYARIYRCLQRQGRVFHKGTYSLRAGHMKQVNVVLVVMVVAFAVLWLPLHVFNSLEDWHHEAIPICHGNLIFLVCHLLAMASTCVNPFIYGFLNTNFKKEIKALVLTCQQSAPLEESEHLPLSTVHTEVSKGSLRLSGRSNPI

Structure (SMILES)	Ki [1] [nM]	EC50 [2] [nM]	Rmax [3] [%]	Ki [4] [nM]	Ratio Ki (Homo sapiens)
CC[C@H](C)[C@H](N)C(=O)N[C@H]1CCC(=O)NC[C@@H](C(=O)N[C@@H](Cc2ccc(O)cc2)C(=O)N[C@@H](CCCNC(=N)N)C(=O)N[C@@H](CC(C)C)C(=O)N[C@@H](CCCNC(=N)N)C(=O)N[C@@H](Cc2ccc(O)cc2)C(N)=O)NC(=O)[C@@H]2CCCN2C(=O)[C@@H](NC(=O)[C@@H](N)[C@@H](C)CC)CCC(=O)NC[C@@H](C(=O)N[C@@H](C)C(=O)N[C@@H](CCCNC(=N)N)C(=O)N[C@@H](CC(C)C)C(=O)N[C@@H](CCCNC(=N)N)C(=O)N[C@@H](Cc2ccc(O)cc2)C(N)=O)NC(=O)[C@@H]2CCCN2C1=O (I: H-IEP[Dap]ARLRY-NH2 / II: H-IEP[Dap]YRLRY-NH2; amide I:2-II:4, I:4-II:2)	631	37.2	52.3	2.34	269
CC[C@H](C)[C@H](N)C(=O)N[C@H]1CCC(=O)NC[C@@H](C(=O)N[C@@H](Cc2ccc(O)cc2)C(=O)N[C@@H](CCCNC(=N)N)C(=O)N[C@@H](CC(C)C)C(=O)N[C@@H](C)C(=O)N[C@@H](Cc2ccc(O)cc2)C(N)=O)NC(=O)[C@@H]2CCCN2C(=O)[C@@H](NC(=O)[C@@H](N)[C@@H](C)CC)CCC(=O)NC[C@@H](C(=O)N[C@@H](Cc2ccc(O)cc2)C(=O)N[C@@H](C)C(=O)N[C@@H](CC(C)C)C(=O)N[C@@H](CCCNC(=N)N)C(=O)N[C@@H](Cc2ccc(O)cc2)C(N)=O)NC(=O)[C@@H]2CCCN2C1=O (I: H-IEP[Dap]YALRY-NH2 / II: H-IEP[Dap]YRLAY-NH2; amide I:2-II:4, I:4-II:2)	912		-9.5	31.6	32
CC[C@H](C)[C@H](N)C(=O)N[C@H]1CCC(=O)NC[C@@H](C(=O)N[C@@H](Cc2ccc(O)cc2)C(=O)N[C@@H](CCCNC(=N)N)C(=O)N[C@@H](CC(C)C)C(=O)N[C@@H](CCCNC(=N)N)C(=O)N[C@@H](Cc2ccc(O)cc2)C(N)=O)NC(=O)[C@@H]2CCCN2C(=O)[C@@H](NC(=O)[C@@H](N)[C@@H](C)CC)CCC(=O)NC[C@@H](C(=O)N[C@@H](Cc2ccc(O)cc2)C(=O)N[C@@H](CCCNC(=N)N)C(=O)N[C@@H](CC(C)C)C(=O)N[C@@H](C)C(=O)N[C@@H](Cc2ccc(O)cc2)C(N)=O)NC(=O)[C@@H]2CCCN2C1=O (I: H-IEP[Dap]YRLAY-NH2 / II: H-IEP[Dap]YRLRY-NH2; amide I:2-II:4, I:4-II:2)	170	5.13	50.2	0.363	427
CC[C@H](C)[C@H](N)C(=O)N[C@H]1CCC(=O)NC[C@@H](C(=O)N[C@@H](Cc2ccc(O)cc2)C(=O)N[C@@H](CCCNC(=N)N)C(=O)N[C@@H](CC(C)C)C(=O)N[C@@H](CCCNC(=N)N)C(=O)N[C@@H](Cc2ccc(O)cc2)C(N)=O)NC(=O)[C@@H]2CCCN2C(=O)[C@@H](NC(=O)[C@@H](N)[C@@H](C)CC)CCC(=O)NC[C@@H](C(=O)N[C@@H](Cc2ccc(O)cc2)C(=O)N[C@@H](CCCNC(=N)N)C(=O)N[C@@H](CC(C)C)C(=O)N[C@@H](CCCNC(=N)N)C(=O)N[C@@H](C)C(N)=O)NC(=O)[C@@H]2CCCN2C1=O (I: H-IEP[Dap]YRLRA-NH2 / II: H-IEP[Dap]YRLRY-NH2; amide I:2-II:4, I:4-II:2)	174	6.76	55.2	0.257	676

Molecules with a lower Ki [1], results first:

Ki [1] [nM]	EC50 [2] [nM]	Rmax [3] [%]	Ki [4] [nM]	Structure (SMILES)	Ratio Ki (Homo sapiens)
158	23.4	56.4	25.1	CC[C@H](C)[C@H](N)C(=O)N[C@H]1CCC(=O)NCCCC[C@@H](C(=O)N[C@@H](Cc2ccc(O)cc2)C(=O)N[C@@H](CCCNC(=N)N)C(=O)N[C@@H](CC(C)C)C(=O)N[C@@H](CCCNC(=N)N)C(=O)N[C@@H](Cc2ccc(O)cc2)C(N)=O)NC(=O)[C@@H]2CCCN2C(=O)[C@@H](NC(=O)[C@@H](N)[C@@H](C)CC)CCC(=O)NCCCC[C@@H](C(=O)N[C@@H](Cc2ccc(O)cc2)C(=O)N[C@@H](CCCNC(=N)N)C(=O)N[C@@H](CC(C)C)C(=O)N[C@@H](CCCNC(=N)N)C(=O)N[C@@H](Cc2ccc(O)cc2)C(N)=O)NC(=O)[C@@H]2CCCN2C1=O (I: H-IEPKYRLRY-NH2 / II: H-IEPKYRLRY-NH2; amide I:2-II:4, I:4-II:2)	6.3
155	30.2	43.8	8.13	CC[C@H](C)[C@H](N)C(=O)N[C@H]1CCC(=O)NCC[C@@H](C(=O)N[C@@H](Cc2ccc(O)cc2)C(=O)N[C@@H](CCCNC(=N)N)C(=O)N[C@@H](CC(C)C)C(=O)N[C@@H](CCCNC(=N)N)C(=O)N[C@@H](Cc2ccc(O)cc2)C(N)=O)NC(=O)[C@@H]2CCCN2C(=O)[C@@H](NC(=O)[C@@H](N)[C@@H](C)CC)CCC(=O)NCC[C@@H](C(=O)N[C@@H](Cc2ccc(O)cc2)C(=O)N[C@@H](CCCNC(=N)N)C(=O)N[C@@H](CC(C)C)C(=O)N[C@@H](CCCNC(=N)N)C(=O)N[C@@H](Cc2ccc(O)cc2)C(N)=O)NC(=O)[C@@H]2CCCN2C1=O (I: H-IEP[Dab]YRLRY-NH2 / II: H-IEP[Dab]YRLRY-NH2; amide I:2-II:4, I:4-II:2)	19
129	12.9	48.2	0.275	CC[C@H](C)[C@H](N)C(=O)N[C@H]1CCC(=O)NC[C@@H](C(=O)N[C@@H](Cc2ccc(O)cc2)C(=O)N[C@@H](CCCNC(=N)N)C(=O)N[C@@H](CC(C)C)C(=O)N[C@@H](CCCNC(=N)N)C(=O)N[C@@H](Cc2ccc(O)cc2)C(N)=O)NC(=O)[C@@H]2CCCN2C(=O)[C@@H](NC(=O)[C@@H](N)[C@@H](C)CC)CCC(=O)NC[C@@H](C(=O)N[C@@H](Cc2ccc(O)cc2)C(=O)N[C@@H](CCCNC(=N)N)C(=O)N[C@@H](C)C(=O)N[C@@H](CCCNC(=N)N)C(=O)N[C@@H](Cc2ccc(O)cc2)C(N)=O)NC(=O)[C@@H]2CCCN2C1=O (I: H-IEP[Dap]YRARY-NH2 / II: H-IEP[Dap]YRLRY-NH2; amide I:2-II:4, I:4-II:2)	427
41.7 to 89.1	11.2 to 37.2	21.8 to 36.1	0.295 to 1.02	CC[C@H](C)[C@H](N)C(=O)N[C@H]1CCC(=O)NC[C@@H](C(=O)N[C@@H](Cc2ccc(O)cc2)C(=O)N[C@@H](CCCN=C(N)N)C(=O)N[C@@H](CC(C)C)C(=O)N[C@@H](CCCN=C(N)N)C(=O)N[C@@H](Cc2ccc(O)cc2)C(N)=O)NC(=O)[C@@H]2CCCN2C(=O)[C@@H](NC(=O)[C@@H](N)[C@@H](C)CC)CCC(=O)NC[C@@H](C(=O)N[C@@H](Cc2ccc(O)cc2)C(=O)N[C@@H](CCCN=C(N)N)C(=O)N[C@@H](CC(C)C)C(=O)N[C@@H](CCCN=C(N)N)C(=O)N[C@@H](Cc2ccc(O)cc2)C(N)=O)NC(=O)[C@@H]2CCCN2C1=O (I: H-IEP[Dap]YRLRY-NH2 / II: H-IEP[Dap]YRLRY-NH2; amide I:2-II:4, I:4-II:2)	87 to 141
63.1	4.27	33	12.9	CC[C@H](C)[C@H](N)C(=O)N[C@H]1CCC(=O)NCCC[C@@H](C(=O)N[C@@H](Cc2ccc(O)cc2)C(=O)N[C@@H](CCCNC(=N)N)C(=O)N[C@@H](CC(C)C)C(=O)N[C@@H](CCCNC(=N)N)C(=O)N[C@@H](Cc2ccc(O)cc2)C(N)=O)NC(=O)[C@@H]2CCCN2C(=O)[C@@H](NC(=O)[C@@H](N)[C@@H](C)CC)CCC(=O)NCCC[C@@H](C(=O)N[C@@H](Cc2ccc(O)cc2)C(=O)N[C@@H](CCCNC(=N)N)C(=O)N[C@@H](CC(C)C)C(=O)N[C@@H](CCCNC(=N)N)C(=O)N[C@@H](Cc2ccc(O)cc2)C(N)=O)NC(=O)[C@@H]2CCCN2C1=O (I: H-IEP[Orn]YRLRY-NH2 / II: H-IEP[Orn]YRLRY-NH2; amide I:2-II:4, I:4-II:2)	4.9
